Results: ChEMBL document CHEMBL1159121, “Synthesis, in vitro structure-activity relationship, and in vivo studies of 2-arylthiazolidine-4-carboxylic acid amides as anticancer agents” (Bioorg Med Chem, 2010)
The source made the active and inactive calls. No cut-off for these calls is given here.

Assays:
[1] = tested on: OVCAR-5; assay: Growth inhibition of human OVCAR5 cells; assay type: functional; conditions: for CC50: read-out: LC50 (the source's name)
[2] = tested on: HCT-15; assay: Growth inhibition of human HCT15 cells; assay type: functional; conditions: for CC50: read-out: LC50 (the source's name)
[3] = tested on: MCF7; assay: Growth inhibition of human MCF7 cells; assay type: functional
[4] = Toxicity in mouse assessed as maximum tolerated dose; assay type: organism-based; conditions: in vivo
Summary of the method: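 Tolerability was determined in ICR mice, with the compound formulated in a co-solvent of 80% Tween 80 and 20% Captex 200.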

[5] = tested on: A549; assay: Growth inhibition of human A549 cells; assay type: functional
[6] = tested on: A-375; assay: Inhibition of human A375 cells colony formation at 100 uM after 7 days by colony-formation assay; assay type: functional, cell-based
[7] = tested on: K562; assay: Growth inhibition of human K562 cells; assay type: functional
[8] = tested on: Malme-3M; assay: Growth inhibition of human MALME-3M cells; assay type: functional
[9] = tested on: MDA-MB-468; assay: Growth inhibition of human MDA-MB-468 cells; assay type: functional
[10] = tested on: DU-145; assay: Growth inhibition of human DU145 cells; assay type: functional; conditions: for CC50: read-out: LC50 (the source's name)
[11] = tested on: NCI-H226; assay: Growth inhibition of human NCI-H226 cells; assay type: functional; conditions: for CC50: read-out: LC50 (the source's name)
[12] = tested on: NCI-H23; assay: Growth inhibition of human NCI-H23 cells; assay type: functional; conditions: for CC50: read-out: LC50 (the source's name)
[13] = Growth inhibition of human […] cells; assay type: functional; conditions: for CC50: read-out: LC50 (the source's name)
[14] = tested on: A-375; assay: Antitumor activity against human A375 cells xenografted in athymic nude mouse assessed as tumor growth inhibition at 5 mg/kg, ip once daily administered 7 days after inoculation for 22 days; assay type: functional; parameters: scale not given: the % may be the effect or the level left; conditions: route intraperitoneal
Summary of the method: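 Male athymic nude mice, 4–5 weeks old, received 2.5 × 10^6 A375 cells (FBS-free DMEM mixed 1:1 with Matrigel) subcutaneously in the right dorsal flank. At about 150 mm3 (~day 7), mice were grouped by tumor size (n = 8). Drug in 80% Tween 80/20% Captex 200 was injected daily, with vehicle controls i.p. Calipers twice weekly (a×b²×0.5); % reduction at day 22 = 100×[(T–T0)/(C–C0)]. Body weight tracked.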

[15] = tested on: SNB-75; assay: Growth inhibition of human SNB75 cells; assay type: functional; conditions: for CC50: read-out: LC50 (the source's name)
[16] = tested on: A-375; assay: Antitumor activity against human A375 cells xenografted in athymic nude mouse assessed as tumor growth inhibition at 60 mg/kg, ip once daily administered 7 days after inoculation for 22 days; assay type: functional; parameters: scale not given: the % may be the effect or the level left; conditions: route intraperitoneal
Summary of the method: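 Male athymic nude mice, 4–5 weeks old, injected subcutaneously in the right flank with A375 cells (5 × 10^7/mL, 100 μL, 1:1 Matrigel). Grouped at about 150 mm3 (~day 7), n = 8. DTIC in saline given ip once daily. Caliper volume a×b²×0.5 measured twice weekly; % reduction 100×[(T–T0)/(C–C0)] at day 22. Body weight monitored.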

[17] = tested on: HCC 2998; assay: Growth inhibition of human HCC2998 cells; assay type: functional; conditions: for CC50: read-out: LC50 (the source's name)
[18] = tested on: UO-31; assay: Growth inhibition of human UO31 cells; assay type: functional; conditions: for CC50: read-out: LC50 (the source's name)
[19] = tested on: T47D; assay: Growth inhibition of human T47D cells; assay type: functional
[20] = tested on: A-375; assay: Inhibition of human A375 cells colony formation at 2 uM after 7 days by colony-formation assay; assay type: functional, cell-based
[21] = tested on: OVCAR-4; assay: Growth inhibition of human OVCAR4 cells; assay type: functional; conditions: for CC50: read-out: LC50 (the source's name)
[22] = tested on: NCI-H522; assay: Growth inhibition of human NCI-H522 cells; assay type: functional; conditions: for CC50: read-out: LC50 (the source's name)
[23] = tested on: A-375; assay: Cell cycle arrest in human A375 cells by assessed as increase in accumulation at subG1 phase […] by flow cytometry; assay type: functional, cell-based
[24] = tested on: IGROV-1; assay: Growth inhibition of human IGROV1 cells; assay type: functional; conditions: for CC50: read-out: LC50 (the source's name)
[25] = tested on: SR; assay: Growth inhibition of human SR cells; assay type: functional; conditions: for CC50: read-out: LC50 (the source's name)
[26] = tested on: LNCaP; assay: Cell cycle arrest in human LNCAP cells by assessed as increase in accumulation at subG1 phase […] by flow cytometry; assay type: functional, cell-based
[27] = tested on: SK-MEL-2; assay: Growth inhibition of human SK-MEL-2 cells; assay type: functional
[28] = tested on: A-375; assay: Inhibition of human A375 cells colony formation at 20 uM after 7 days by colony-formation assay; assay type: functional; conditions: A-375, 168 h
[29] = tested on: KM12; assay: Growth inhibition of human KM12 cells; assay type: functional
[30] = Selectivity ratio of IC50 for human fibroblasts to IC50 for human melanoma cells; assay type: ADME; conditions: human fibroblasts and human melanoma cells, read-out: Ratio IC50
[31] = tested on: LNCaP; assay: Antiproliferative activity against human LNCAP cells after 96 hrs by SRB assay; assay type: functional, cell-based
Summary of the method: (§1)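 Prostate lines in RPMI1640/10% FBS; RH7777 in DMEM/10% FBS. Cells TCA-fixed, stained with 0.4% SRB, absorbance read at 540 nm. IC50 from nonlinear regression of % survival against concentration.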

[32] = tested on: PC-3; assay: Antiproliferative activity against human PC3 cells after 96 hrs by SRB assay; assay type: functional, cell-based; conditions: PC-3, 96 h
[33] = tested on: CAKI-1; assay: Growth inhibition of human Caki1 cells; assay type: functional
[34] = tested on: DU-145; assay: Antiproliferative activity against human DU145 cells after 96 hrs by SRB assay; assay type: functional, cell-based; conditions: DU-145, 96 h; summary of the method: as §1
[35] = tested on: PPC-1; assay: Antiproliferative activity against human PPC1 cells after 96 hrs by SRB assay; assay type: functional, cell-based; conditions: PPC-1, 96 h; summary of the method: as §1
[36] = tested on: HOP-92; assay: Growth inhibition of human HOP92 cells; assay type: functional
[37] = tested on: A-375; assay: Antiproliferative activity against human A375 cells after 48 hrs by SRB assay; assay type: functional, cell-based; conditions: A-375, 48 h
Summary of the method: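 Melanoma lines and control fibroblasts grown at 37 °C, 5% CO2, then exposed to a wide concentration range for 48 h in round-bottom 96-well plates. Fixed with 10% TCA, stained with SRB, protein read at 560 nm. IC50 (50% growth inhibition versus untreated) obtained by nonlinear regression.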

[38] = read-out: LC50 (the source's name)

CCCCCCCCCCCCCCCCNC(=O)[C@@H]1CSC(c2ccc(NC(C)=O)cc2)N1 (mixture of isomers)
GI50 [1]: 0.2 µM
TGI [1]: 0.37 µM
CC50 [1]: 0.67 µM
GI50 [2]: 1 µM
TGI [2]: 3.22 µM
CC50 [2]: 11.9 µM
GI50 [3]: 0.19 µM
TGI [3]: 0.38 µM
CC50 [3, 38]: 0.8 µM
MTD [4]: 42 mg/kg
GI50 [5]: 0.36 µM
TGI [5]: 1.35 µM
CC50 [5, 38]: 5.28 µM
Activity [6]: Active
GI50 [7]: 0.21 µM
TGI [7]: 0.43 µM
CC50 [7, 38]: 0.9 µM
GI50 [8]: 0.32 µM
TGI [8]: 1.11 µM
CC50 [8, 38]: 3.95 µM
GI50 [9]: 0.22 µM
TGI [9]: 0.51 µM
CC50 [9, 38]: 1.54 µM
GI50 [10]: 0.27 µM
TGI [10]: 0.63 µM
CC50 [10]: 2.15 µM
GI50 [11]: 0.23 µM
TGI [11]: 0.39 µM
CC50 [11]: 0.69 µM
GI50 [12]: 0.32 µM
TGI [12]: 1.05 µM
CC50 [12]: 4.86 µM
GI50 [13]: 0.22 µM
TGI [13]: 0.56 µM
CC50 [13]: > 100 µM
Activity [14]: 25%
GI50 [15]: 0.18 µM
TGI [15]: 0.33 µM
CC50 [15]: 0.58 µM
Activity [16]: 42%
GI50 [17]: 0.44 µM
TGI [17]: 1.81 µM
CC50 [17]: 4.58 µM
GI50 [18]: 0.19 µM
TGI [18]: 0.34 µM
CC50 [18]: 6.1 µM
GI50 [19]: 0.24 µM
TGI [19]: 0.53 µM
CC50 [19, 38]: 2.3 µM
Activity [20]: Active
GI50 [21]: 0.23 µM
TGI [21]: 0.49 µM
CC50 [21]: 0.12 µM
GI50 [22]: 3.81 µM
TGI [22]: 20.7 µM
CC50 [22]: > 100 µM
Activity [23]: Dose-dependent effect
GI50 [24]: 0.17 µM
TGI [24]: 0.34 µM
CC50 [24]: 0.65 µM
GI50 [25]: 0.16 µM
TGI [25]: 0.35 µM
CC50 [25]: 0.81 µM
Activity [26]: Dose-dependent effect
GI50 [27]: 0.25 µM
TGI [27]: 0.54 µM
CC50 [27, 38]: 1.75 µM
inhibition at 20 µM [28]: 75%
GI50 [29]: 0.18 µM
TGI [29]: 0.33 µM
CC50 [29, 38]: 0.58 µM

CCCCCCCCCCCCCCCCCCNC(=O)[C@@H]1CSC(c2ccccc2)N1 (mixture of isomers)
GI50 [1]: 1.91 µM
TGI [1]: 3.32 µM
CC50 [1]: 5.76 µM
GI50 [2]: 10.9 µM
TGI [2]: 22.7 µM
CC50 [2]: 47.7 µM
selectivity ratio [30]: 2.6
IC50 [31]: 4.2 µM
IC50 [32]: 10 µM
GI50 [33]: 2.3 µM
TGI [33]: 4.31 µM
CC50 [33, 38]: 8.08 µM
GI50 [10]: 3.78 µM
TGI [10]: 15.7 µM
CC50 [10]: 39.6 µM
GI50 [11]: 2.06 µM
TGI [11]: 3.83 µM
CC50 [11]: 7.11 µM
GI50 [12]: 1.84 µM
TGI [12]: 3.36 µM
CC50 [12]: 6.17 µM
GI50 [13]: 2.12 µM
TGI [13]: 4.63 µM
CC50 [13]: 11.7 µM
IC50 [34]: 10.8 µM
IC50 [35]: 2.4 µM
GI50 [15]: 2.64 µM
TGI [15]: 4.15 µM
CC50 [15]: 6.54 µM
GI50 [17]: 0.54 µM
TGI [17]: 1.8 µM
CC50 [17]: 4.24 µM
GI50 [36]: 2.06 µM
TGI [36]: 4.12 µM
CC50 [36, 38]: 8.27 µM
GI50 [18]: 2.31 µM
TGI [18]: 5.38 µM
CC50 [18]: 16.3 µM
GI50 [21]: 2.61 µM
TGI [21]: 5.41 µM
CC50 [21]: 17.5 µM
GI50 [22]: 3.52 µM
TGI [22]: 12.3 µM
CC50 [22]: > 100 µM
GI50 [24]: 2.3 µM
TGI [24]: 5.47 µM
CC50 [24]: 18.9 µM
GI50 [25]: 0.49 µM
TGI [25]: 1.79 µM
CC50 [25]: 6.79 µM
IC50 [37]: 15 µM
